Measured values as given in PMC3228362 (Biochemistry, 2011).
“And” between values parts separate entries of the source, which are not always exact repeats. Equal values may be shown once. Read-outs that look alike come from different tables or passages of the source. Marks after values point to notes of the source that are not given here.

What was measured:
T4 exo^- DNA polymerase [1] = settings: opposite template 2AP, long A+T-rich DNA 1, cited from earlier work
[2] = target: T1, RB69 Y567A exo^- DNA polymerase (Escherichia phage RB69, UniProt Q38087, D222A/D327A/Y567A); format: biochemical, bacteriophage RB69
In short: (§1)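 Single-turnover rapid chemical quench at 22 °C in 66 mM Tris-HCl pH 7.5. Final concentrations were 100 nM 5′-32P-labeled DNA, 1 μM polymerase, 10 mM MgCl2 and varying dNTP. Reactions were quenched with 0.5 M EDTA. Products were resolved on 20% acrylamide/8 M urea gels and quantified by phosphorimaging. Data were fit to a single exponential.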

[3] = target: T2, RB69 exo^- DNA polymerase (D222A/D327A, wild type) (Escherichia phage RB69, UniProt Q38087, D222A/D327A); format: biochemical, bacteriophage RB69; settings: opposite template 2AP; for Kd: read-out: Kdincorp, app
In short: as §1

T4 exo^- DNA polymerase [4] = experiment: Nucleotide incorporation opposite template 2AP; format: biochemical, bacteriophage T4; settings: for kpol / Kdincorp: long A+T-rich DNA 1, from data of ref 13
T4 exo^- DNA polymerase [5] = settings: cited from earlier work
[6] = target: T1, RB69 Y567A exo^- DNA polymerase; experiment: Nucleotide binding opposite template 2AP; parameters: species or system bacteriophage RB69; settings: for Kd: opposite template 2AP
In short: (§2)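 Chain-terminated (dideoxy) 2AP-labeled primer-template DNA at 200 nM with a 2 to 2.5-fold excess of polymerase, in 25 mM HEPES pH 7.6, 50 mM NaCl, 1 mM DTT and 10 mM MgCl2. Nucleotide was added incrementally. Excitation was at 315 nm and emission was scanned from 330 to 450 nm with 2 nm band-pass, at 20 °C. Kd was taken from the fluorescence quench curves.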

T4 exo^- DNA polymerase [7] = experiment: Nucleotide binding opposite template 2AP; parameters: species or system bacteriophage T4; settings: for Kd: opposite template 2AP
[8] = target: T2, RB69 exo^- DNA polymerase (D222A/D327A, wild type); experiment: Nucleotide binding opposite template 2AP; parameters: species or system bacteriophage RB69; settings: for Kd: read-out: Kdbind, opposite template 2AP
In short: as §2

DNA polymerase α = settings: cited from earlier work
[9] = A+T- and G+C-rich DNAs (Table 1)
[10] = opposite template 2AP, long A+T-rich DNA 1
[11] = opposite template 2AP, long G+C-rich DNA 2
[12] = opposite template 2AP, short A+T-rich DNA 3
[13] = opposite template 2AP, short G+C-rich DNA 4
[14] = read-out: Kdincorp, app, opposite template 2AP, long A+T-rich DNA 1
[15] = read-out: Kdincorp, app, opposite template 2AP, short A+T-rich DNA 3
[16] = read-out: Kdincorp, app, opposite template 2AP, short G+C-rich DNA 4
[17] = read-out: Kdbind, long A+T-rich DNA 1
[18] = read-out: Kdbind, long G+C-rich DNA 2
[19] = read-out: Kd (Table 3), DNA 1, conditions as Table 1

T2 sequence (Q38087 whole entry D222A/D327A): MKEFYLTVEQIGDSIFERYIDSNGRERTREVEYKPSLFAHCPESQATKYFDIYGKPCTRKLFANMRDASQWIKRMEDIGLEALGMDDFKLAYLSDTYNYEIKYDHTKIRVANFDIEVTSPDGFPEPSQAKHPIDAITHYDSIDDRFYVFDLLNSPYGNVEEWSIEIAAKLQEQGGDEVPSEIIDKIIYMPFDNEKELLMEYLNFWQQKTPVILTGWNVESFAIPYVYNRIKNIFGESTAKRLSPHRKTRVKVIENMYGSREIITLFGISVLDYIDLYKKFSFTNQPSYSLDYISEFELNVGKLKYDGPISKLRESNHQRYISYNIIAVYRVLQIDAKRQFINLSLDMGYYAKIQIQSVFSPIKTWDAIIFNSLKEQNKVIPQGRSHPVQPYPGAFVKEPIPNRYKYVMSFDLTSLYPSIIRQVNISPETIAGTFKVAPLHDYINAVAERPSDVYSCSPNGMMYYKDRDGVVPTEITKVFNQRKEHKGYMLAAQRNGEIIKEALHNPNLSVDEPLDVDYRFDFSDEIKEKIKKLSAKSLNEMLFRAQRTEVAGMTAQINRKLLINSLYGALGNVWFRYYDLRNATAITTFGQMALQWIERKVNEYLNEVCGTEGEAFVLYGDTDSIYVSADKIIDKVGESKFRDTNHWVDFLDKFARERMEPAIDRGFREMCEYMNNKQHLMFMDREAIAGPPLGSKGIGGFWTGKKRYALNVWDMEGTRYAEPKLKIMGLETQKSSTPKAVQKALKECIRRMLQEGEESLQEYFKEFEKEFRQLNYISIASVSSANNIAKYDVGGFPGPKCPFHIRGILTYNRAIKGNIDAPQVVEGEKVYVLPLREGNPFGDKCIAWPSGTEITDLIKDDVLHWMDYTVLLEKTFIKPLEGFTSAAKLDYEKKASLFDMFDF
T1 sequence (Q38087 whole entry D222A/D327A/Y567A): as the sequence (Q38087 whole entry D222A/D327A) above, with Y567A counted along it

For `Nc1ccn([C@H]2C[C@H](O)[C@@H](COP(=O)(O)O)O2)c(=O)n1` [dCMP], the “kpol (overall nucleotide incorporation rate)” value (T4 exo^- DNA polymerase [1]) is given as 2.3 ± 0.1 s^−1 ^a, the kpol [2, 9] is given as ~ 6 s^−1 and the “kpol, fold lower than for incorporation of dTMP” value [2, 9] is given as over 30 fold. The “kpol/Kd incorporation ratio (efficiency of misincorporation)” value ([2]; longer and shorter A+T-rich DNA substrates) was 30000 to 40000 M⁻¹ s⁻¹, the “kpol/Kd incorporation ratio (efficiency of misincorporation)” value ([2]; longer and shorter G+C-rich DNA substrates) was 3000 to 7000 M⁻¹ s⁻¹ and the “kpol (overall nucleotide incorporation rate)” value [2, 10] was 6.4 ± 0.6 s⁻¹. The “kpol / Kdincorp” value [2, 10] was 40000 M⁻¹ s⁻¹, the “kpol (overall nucleotide incorporation rate)” value [2, 11] was about 6 s⁻¹ and the “kpol / Kdincorp” value [2, 11] was about 3000 M⁻¹ s⁻¹. For the same compound, the “kpol (overall nucleotide incorporation rate)” value [2, 12] was 9.3 ± 0.7 s⁻¹, the “kpol / Kdincorp” value [2, 12] was 30000 M⁻¹ s⁻¹ and the “kpol / Kdincorp” value [2, 13] was 7000 M⁻¹ s⁻¹. For the same compound, the Kd ([2]; read-out: Kd,app for incorporation, shorter A+T- and G+C-rich DNAs (Table 2)) was 300 to 360 µM, the Kd [2, 14] was ~170 µM and 170 µM and the Kd [2, 15] was 298 ± 65 µM. The Kd [2, 16] was 361 ± 52 µM, the “kpol (overall nucleotide incorporation rate)” value ([3]; short A+T-rich DNA 3) was “slow ^c” and the “kpol / Kdincorp” value ([3]; short A+T-rich DNA 3) was under 1000 to 3000 M⁻¹ s⁻¹. For the same compound, the “kpol (overall nucleotide incorporation rate)” value ([3]; short G+C-rich DNA 4) was “slow ^c”, the “kpol / Kdincorp” value ([3]; short G+C-rich DNA 4) was under 1000 to 3000 M⁻¹ s⁻¹ and the “kpol / Kdincorp” value (T4 exo^- DNA polymerase [4]) was under 0.0008 µM⁻¹ s⁻¹.
For `Nc1ccn([C@H]2C[C@H](O)[C@@H](COP(=O)(O)OP(=O)(O)OP(=O)(O)O)O2)c(=O)n1` [dCTP], the “inhibition of dTTP binding” value (T4 exo^- DNA polymerase [5]) is listed as “not an inhibitor of dTTP binding”, the Kd (T4 exo^- DNA polymerase [5]; read-out: Kd for binding opposite template 2AP) is listed as at least 3000 µM and the “Kd for binding, fold higher than Kd for dTTP binding” value ([6]; A+T-rich DNA substrate (DNA 1)) is listed as under 3 fold. The “Kd for binding, fold higher than Kd for dTTP binding” value ([6]; G+C-rich DNA (DNA 2)) was over 20 fold, the Kd [6, 17] was 24.8 ± 2.1 µM and the Kd [6, 18] was ~317 µM and 317 µM. For the same compound, the Kd ([6]; read-out: Kdbind, short A+T-rich DNA 3) was ~53 µM and 53 µM, the Kd ([6]; read-out: Kdbind, short G+C-rich DNA 4) was ~373 µM and 373 µM and the “discrimination against binding compared to dTTP, factor” value (T4 exo^- DNA polymerase [7]; 30 μM compared to 3 mM) was at least 100. The “discrimination against binding compared to dTTP, factor” value ([8]; 30 μM compared to 3 mM) was at least 100.
In the case of `Cc1cc(C2CC(O)C(COP(=O)(O)OP(=O)(O)OP(=O)(O)O)O2)c(F)cc1F` (centres unmarked) [dFTP, difluorotoluene deoxynucleoside triphosphate], the “quench of 2AP fluorescence” value (T4 exo^- DNA polymerase [5]; at concentrations <150 μM, T4 DNA pol binary complexes) is given as “does not quench 2AP fluorescence” and the Ki (T4 exo^- DNA polymerase [5]; read-out: Ki (competitive inhibitor of dTTP-Mg^2+-induced quenching), T4 DNA pol binary complexes) is given as about 68 µM.
In the case of `Cc1cn([C@H]2C[C@H](O)[C@@H](COP(=O)(O)O)O2)c(=O)[nH]c1=O` [dTMP], the “kpol (overall nucleotide incorporation rate)” value (T4 exo^- DNA polymerase [1]) is given as 165 ± 3 s^−1 ^a, the Kd (T4 exo^- DNA polymerase [1]; read-out: Kdincorp, app) is given as 367 ± 36 µM and the kpol [2, 9] is given as ~ 200 s^−1. For the same compound, the “preference for dTMP over dCMP incorporation” value ([2]; longer DNA substrates (Table 1)) was ~ 300 fold and > 300 fold, the “dTMP/dCMP (ratio of kpol / Kdincorp)” value [2, 10] was 375 and the “kpol (overall nucleotide incorporation rate)” value [2, 10] was 240 ± 11 s⁻¹. The “kpol / Kdincorp” value [2, 10] was 1.5e+07 M⁻¹ s⁻¹, the “dTMP/dCMP (ratio of kpol / Kdincorp)” value [2, 11] was 333 and the “kpol (overall nucleotide incorporation rate)” value [2, 11] was 190 ± 11 s⁻¹. For the same compound, the “kpol / Kdincorp” value [2, 11] was 1e+06 M⁻¹ s⁻¹, the “dTMP/dCMP (ratio of kpol / Kdincorp)” value [2, 12] was 143 and the “kpol (overall nucleotide incorporation rate)” value [2, 12] was 289 ± 9 s⁻¹. The “kpol / Kdincorp” value [2, 12] was 4.3e+06 M⁻¹ s⁻¹, the “dTMP/dCMP (ratio of kpol / Kdincorp)” value [2, 13] was 129 and the “kpol (overall nucleotide incorporation rate)” value [2, 13] was 233 ± 27 s⁻¹. For the same compound, the “kpol / Kdincorp” value [2, 13] was 900000 M⁻¹ s⁻¹, the Kd [2, 14] was ~16 µM and 16 µM and the Kd ([2]; read-out: Kdincorp, app, opposite template 2AP, long G+C-rich DNA 2) was 180 ± 75 µM. For the same compound, the Kd [2, 15] was 67.3 ± 8 µM, the Kd [2, 16] was 263 ± 78 µM and the “preference for dTMP over dCMP incorporation” value ([2]; shorter DNAs (Table 2)) was ~ 100 fold and > 100 fold. For the same compound, the “dTMP/dCMP (ratio of kpol / Kdincorp)” value ([3]; short A+T-rich DNA 3) was over 1000, the “kpol (overall nucleotide incorporation rate)” value ([3]; short A+T-rich DNA 3) was 379 ± 28 s⁻¹ and the “kpol / Kdincorp” value ([3]; short A+T-rich DNA 3) was 3.3e+06 M⁻¹ s⁻¹. For the same compound, the “dTMP/dCMP (ratio of kpol / Kdincorp)” value ([3]; short G+C-rich DNA 4) was over 1000, the “kpol (overall nucleotide incorporation rate)” value ([3]; short G+C-rich DNA 4) was 201 ± 16 s⁻¹ and the “kpol / Kdincorp” value ([3]; short G+C-rich DNA 4) was 1e+06 M⁻¹ s⁻¹. The Kd ([3]; short A+T-rich DNA 3) was 114 ± 26 µM, the Kd ([3]; short G+C-rich DNA 4) was 200 ± 45 µM and the “dTMP/dCMP (ratio of kpol / Kdincorp)” value (T4 exo^- DNA polymerase [4]; long A+T-rich DNA 1) was over 560. The “kpol / Kdincorp” value (T4 exo^- DNA polymerase [4]) was 0.45 ^f μM^−1 s^−1 and the “incorporation opposite template 2AP favored over incorporation of dCMP” value (DNA polymerase α) was 20- to 25 fold.
For `Cc1cn([C@H]2C[C@H](O)[C@@H](COP(=O)(O)OP(=O)(O)OP(=O)(O)O)O2)c(=O)[nH]c1=O` [dTTP], the “kpol (rate of nucleotide binding)” value (T4 exo^- DNA polymerase [5]; long A+T-rich DNA 1, rapid = within dead time of stopped flow instrument) is given as “rapid ^a”, the Kd (T4 exo^- DNA polymerase [5]; read-out: Kdbind, opposite template 2AP, long A+T-rich DNA 1) is given as ~35 µM and 35 µM and the Kd [6, 17] is given as 9.2 ± 0.8 µM. The Kd [6, 18] was 15.1 ± 1.4 µM, the “kpol (rate of nucleotide binding)” value (T4 exo^- DNA polymerase [7]; long G+C-rich DNA 2) was “rapid” and the Kd (T4 exo^- DNA polymerase [7]; [18]) was 28.7 ± 0.6 µM. For the same compound, the Kd ([8]; long A+T-rich DNA 1) was 31.1 ± 0.9 µM and the Kd ([8]; long G+C-rich DNA 2) was 30 ± 0.4 µM.
In the case of `O=c1ccn([C@H]2C[C@H](O)[C@@H](COP(=O)(O)OP(=O)(O)OP(=O)(O)O)O2)c(=O)[nH]1` [dUTP], the Kd [6, 19] is reported as 21 ± 1 µM and the Kd (T4 exo^- DNA polymerase [7]; [19]) is reported as 74.1 ± 2 µM.
`O=c1ccn([C@@H]2O[C@H](COP(=O)(O)OP(=O)(O)OP(=O)(O)O)[C@@H](O)[C@H]2O)c(=O)[nH]1` [rUTP] showed a Kd [6, 19] of 522 ± 55 µM and a Kd (T4 exo^- DNA polymerase [7]; [19]) of over 3000 µM.
